Active and inactive are the calls of the source.
Columns and labels:
Mus musculus [1] = experiment: Antinociceptive activity in Kunming mouse model of acute pain assessed as inhibition of acetic acid-induced writhes at 5 mg/kg, ip administered 30 mins prior to acetic acid challenge measured for 30 mins; type: functional, organism-based
Procedure, shortened: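 Acute-pain model in mice: compounds given ip, and writhing counted against vehicle-injected mice.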

Mus musculus [2] = experiment: Antinociceptive activity in Kunming mouse model of formalin-induced pain assessed as reduction of time spent in licking in phase 1 at 60 mg/kg, ip administered 30 mins before formalin injection measured for 5 mins; type: functional, organism-based
Procedure, shortened: (§1)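 Formalin test in mice with phases I and II scored separately. Compounds given ip, n = 10 per group. Data are mean ± SEM, compared with the vehicle group by one-way ANOVA followed by the Bonferroni test.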

Mus musculus [3] = experiment: Antinociceptive activity in Kunming mouse model of formalin-induced pain assessed as reduction of time spent in licking in phase 2 at 60 mg/kg, ip administered 30 mins before formalin injection measured after 15 mins up to 30 mins; type: functional, organism-based; procedure, shortened: as §1
Mus musculus [4] = experiment: Antinociceptive activity in Kunming mouse model of acute pain assessed as inhibition of acetic acid-induced writhes at 0.08 mg/kg, ip administered 30 mins prior to acetic acid challenge measured for 30 mins relative to control; type: functional
Procedure, shortened: (§2)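 Acetic acid-induced writhing in mice after ip dosing, with a vehicle-injected group for comparison. Reported as mean ± SEM of 12 mice per group. Significance vs vehicle by one-way ANOVA followed by Bonferroni test.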

Mus musculus [5] = experiment: Antinociceptive activity in Kunming mouse model of acute pain assessed as inhibition of acetic acid-induced writhes at 0.8 mg/kg, ip administered 30 mins prior to acetic acid challenge measured for 30 mins in presence of nonselective opioid antagonist naloxone; type: functional, organism-based
Mus musculus [6] = experiment: Antinociceptive activity in Kunming mouse model of formalin-induced pain assessed as reduction of time spent in licking in phase 2 at 2 mg/kg, ip administered 30 mins before formalin injection measured after 15 mins up to 30 mins; type: functional, organism-based
Procedure, shortened: (§3)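 Formalin test scored in phase I and phase II after ip dosing, against a vehicle group (n = 10). Control drugs used: morphine and ibuprofen. Data are mean ± SEM. Significance vs vehicle by one-way ANOVA followed by Bonferroni test.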

Mus musculus [7] = experiment: Antinociceptive activity in Kunming mouse model of formalin-induced pain assessed as reduction of time spent in licking in phase 1 at 2 mg/kg, ip administered 30 mins before formalin injection measured for 5 mins; type: functional, organism-based; procedure, shortened: as §3
Mus musculus [8] = experiment: Antinociceptive activity in ip dosed Kunming mouse model of acute pain assessed as inhibition of acetic acid-induced writhes administered 30 mins prior to acetic acid challenge measured for 30 mins; type: functional; settings: for ED50: read-out: ID50 (the source's name); procedure, shortened: as §2
Mus musculus [9] = experiment: Toxicity in ip dosed Kunming mouse by Karber's method; type: organism-based; settings: in vivo
Mus musculus [10] = experiment: Antinociceptive activity in Kunming mouse model of acute pain assessed as inhibition of acetic acid-induced writhes at 0.08 mg/kg, ip administered 30 mins prior to acetic acid challenge measured for 30 mins in presence of nonselective opioid antagonist naloxone; type: functional, organism-based
Mus musculus [11] = experiment: Antinociceptive activity in po dosed Kunming mouse model of STZ-induced diabetic neuropathy pain assessed as complete reversal of mechanical hyperalgesia; type: functional, organism-based
Procedure, shortened: (§4)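 Streptozotocin-diabetic mice with mechanical hyperalgesia were dosed orally (n = 8), with vehicle and gabapentin groups for comparison. Data are mean ± SEM. Significance vs vehicle by one-way ANOVA followed by Bonferroni test.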

Mus musculus [12] = experiment: Antinociceptive activity in Kunming mouse model of STZ-induced diabetic neuropathy pain assessed as increase in paw withdrawal mechanical threshold at 0.2 to 0.4 mg/kg, po relative to gabapentin; type: functional; procedure, shortened: as §4
Mus musculus [13] = experiment: Antinociceptive activity in Kunming mouse assessed as increase in licking latency time at 0.02 to 0.08 mg/kg, ip by hot plate test; type: functional, organism-based
[14] = Selectivity index, ratio of LD50 for toxicity in Kunming mouse to ID50 for antinociceptive activity in Kunming mouse model of acute pain; type: organism-based; settings: in vivo, read-out: Selectivity Index
Mus musculus [15] = experiment: Antinociceptive activity in ip dosed Kunming mouse model of formalin-induced pain assessed as reduction of time spent in licking in phase 2 administered 30 mins before formalin injection measured for 15 to 30 mins; type: functional, organism-based; procedure, shortened: as §3
Mus musculus [16] = experiment: Antinociceptive activity in ip dosed Kunming mouse model of formalin-induced pain assessed as reduction of time spent in licking in phase 1 administered 30 mins before formalin injection measured for 5 mins; type: functional, organism-based; procedure, shortened: as §3
Mus musculus [17] = experiment: Antinociceptive activity in Kunming mouse assessed as increase in licking latency time at 0.08 mg/kg, ip by hot plate test; type: functional, organism-based
Mus musculus [18] = experiment: Antinociceptive activity in Kunming mouse model of STZ-induced diabetic neuropathy pain assessed as increase in paw withdrawal mechanical threshold at 50 mg/kg, po; type: functional, organism-based; procedure, shortened: as §4

In the case of CC1=C2CC[C@@H]3[C@@H](O)[C@@]2(C[C@@H](O)[C@@]2(O)[C@H]1[C@@H](O)[C@H](O)C2(C)C)C[C@@]3(C)O, the inhibition (Mus musculus [1]) is reported as “inactive”.

In the case of CC(C)Cc1ccc(C(C)C(=O)O)cc1 (stereo not drawn), the Activity (Mus musculus [2]) is reported as “inactive” and the Activity (Mus musculus [3]) is reported as “Active”.

For CC1(C)[C@@H](O[C@@H]2O[C@H](CO)[C@@H](O)[C@H](O)[C@H]2O)[C@@H](O)[C@H]2[C@](C)(O)[C@@H]3CC[C@@H]4[C@@H](O)[C@@]3(C[C@@H](O)[C@@]21O)C[C@@]4(C)O, the inhibition (Mus musculus [1]) was “inactive”.

In the case of CC1(C)[C@@H](O[C@@H]2O[C@H](CO)[C@@H](O)[C@H](O)[C@H]2O)[C@H](O)[C@H]2[C@](C)(O)[C@@H]3CC[C@@H]4[C@@H](O)[C@@]3(C[C@@H](O)[C@@]21O)C[C@@]4(C)O, the inhibition (Mus musculus [1]) is reported as “Active”.

For CC1(C)[C@@H](O[C@@H]2O[C@H](CO)[C@@H](O)[C@H](O)[C@H]2O)[C@@H](O)[C@@H]2[C@@](C)(O)[C@@H]3CC[C@@H]4C[C@@]3(C[C@@H](O)[C@@]21O)C[C@@]4(C)O, the inhibition (Mus musculus [1]) was “Active”.

For C=C1[C@@H]2[C@H](O)[C@H](O[C@@H]3O[C@H](CO)[C@@H](O)[C@H](O)[C@H]3O)C(C)(C)[C@@]2(O)[C@H](O)C[C@]23C[C@@](C)(O)[C@H](CC[C@@H]12)[C@H]3O, the inhibition (Mus musculus [1]) was “inactive”.

In the case of CC1(C)[C@H]2O[C@H]2[C@H]2[C@](C)(O)[C@@H]3C[C@@H](O)[C@@H]4[C@@H](O)[C@@]3(C[C@@H](O)[C@@]21O)C[C@@]4(C)O, the inhibition (Mus musculus [1]) is reported as “Active”.

CC1(C)[C@@H](O)C[C@H]2[C@](C)(O)[C@@H]3CC[C@@H]4[C@@H](O)[C@@]3(C[C@@H](O)[C@@]21O)C[C@@]4(C)O [GRAYANOTOXIN III] showed an inhibition in vivo at 0.08 mg/kg (Mus musculus [4]) of 55.6%.

In the case of C=C1[C@@H]2[C@@H](O)[C@H](O)C(C)(C)[C@@]2(O)[C@H](O)C[C@]23C[C@@](C)(O)[C@H](CC[C@@H]12)[C@H]3O, the inhibition (Mus musculus [1]) is reported as “inactive”.

For CN1CC[C@]23c4c5ccc(O)c4O[C@H]2[C@@H](O)C=C[C@H]3[C@H]1C5 [MORPHINE], the inhibition (Mus musculus [5]) was “inactive”, the Activity (Mus musculus [6]) was “Active” and the Activity (Mus musculus [7]) was “Active”. For the same compound, the ED50 (Mus musculus [8]) was 0.343 mg/kg.

In the case of C=C1[C@@H]2CC[C@@H]3C[C@@]2(C[C@@H](O)[C@@]2(O)[C@@H]1[C@H](O)[C@H](O)C2(C)C)C[C@@]3(C)O, the inhibition (Mus musculus [1]) is reported as “Active”.

In the case of C=C1[C@@H]2CC[C@@H]3[C@@H](O)[C@@]2(C[C@@H](O)[C@@]2(O)[C@H]1C[C@H](O)C2(C)C)C[C@@]3(C)O, the inhibition (Mus musculus [1]) is reported as “Active”.

With CC1(C)[C@@H](O)[C@H](O)[C@H]2[C@](C)(O)[C@@H]3CC[C@@H]4[C@@H](O)[C@@]3(C[C@@H](O)[C@@]21O)C[C@@]4(C)O the LD50 (Mus musculus [9]) was 1.791 mg/kg, the inhibition in vivo at 0.08 mg/kg (Mus musculus [4]) was 64.2% and the inhibition (Mus musculus [10]) was “Active”. The Activity (Mus musculus [11]) was “Dose-dependent effect”, the “fold change (FC)” value (Mus musculus [12]) was 100 and the Activity (Mus musculus [13]) was “inactive”. For the same compound, the selectivity ratio [14] was 24.6, the inhibition (Mus musculus [8]) was “Dose-dependent effect” and the ED50 (Mus musculus [8]) was 0.0727 mg/kg. The Activity (Mus musculus [15]) was “Dose-dependent effect” and the Activity (Mus musculus [16]) was “Dose-dependent effect”.

In the case of C=C1C[C@@]23C[C@@H](O)[C@@]4(O)[C@H](C(=C)[C@@H]2CC[C@@H]1[C@H]3O)[C@@H](O)[C@H](O)C4(C)C, the inhibition (Mus musculus [1]) is reported as “inactive”.

For CC1(C)[C@H]2O[C@H]2[C@H]2[C@](C)(O)[C@@H]3CC[C@@H]4[C@@H](O)[C@@]3(C[C@@H](O)[C@@]21O)C[C@@]4(C)O, the LD50 (Mus musculus [9]) was 0.271 mg/kg, the inhibition in vivo at 0.08 mg/kg (Mus musculus [4]) was 73.7% and the inhibition (Mus musculus [10]) was “Active”. The Activity (Mus musculus [11]) was “Dose-dependent effect”, the “fold change (FC)” value (Mus musculus [12]) was 100 and the selectivity ratio [14] was 5.8. The inhibition (Mus musculus [8]) was “Dose-dependent effect”, the ED50 (Mus musculus [8]) was 0.0469 mg/kg and the Activity (Mus musculus [17]) was “Active”. For the same compound, the Activity (Mus musculus [15]) was “Dose-dependent effect” and the Activity (Mus musculus [16]) was “Dose-dependent effect”.

With C=C1[C@@H]2[C@H](O)[C@H](O)C(C)(C)[C@@]2(O)[C@H](O)C[C@]23C=C(C)[C@H](CC[C@@H]12)[C@H]3O the inhibition (Mus musculus [1]) was “inactive”.

With NCC1(CC(=O)O)CCCCC1 the Activity (Mus musculus [18]) was “Active”.

In the case of CC1(C)[C@@H](O)[C@@H](O)[C@@H]2[C@@](C)(O)[C@@H]3CC[C@@H]4[C@@H](O)[C@@]3(C[C@@H](O)[C@@]21O)C[C@@]4(C)O, the inhibition (Mus musculus [1]) is reported as “Active”.

With C=C1[C@@H]2[C@@H](O)[C@H](O[C@@H]3O[C@H](CO)[C@@H](O)[C@H](O)[C@H]3O)C(C)(C)[C@@]2(O)[C@H](O)C[C@]23C[C@@](C)(O)[C@H](CC[C@@H]12)[C@H]3O the inhibition (Mus musculus [1]) was “inactive”.
